Experimental data pooled from the literature.
Target: Bone morphogenetic protein receptor type-1B (BMPR1B, Homo sapiens, UniProt O00238)

| SMILES | assay | setting | remaining binding [%] |
| --- | --- | --- | --- |
| N[C@H]1CCN(c2nccc(-c3cnn4ncccc34)n2)C1 | binding | 1 µM | 100 |
| COCCOc1nc(-c2ccc(Cl)nc2)nc2c1CN(C(=O)c1ncn3ccccc13)CC2 | cell-free assay, competition with immobilised ligand | 0.1 µM | 100 |
| c1cnn2ncc(-c3ccnc(N4CCC45COC5)n3)c2c1 | binding | 1 µM | 52 |
| O=C(NCC1CCOCC1)c1n[nH]cc1NC(=O)c1c(F)cccc1F | binding, competition with immobilised ligand | 1 µM | 90 |
| CN(C)c1ncc(F)c(-c2cnn3ncccc23)n1 | binding | 1 µM | 64 |
| CC1=C(C#N)C(c2ccc3c(c2)c(NC(=O)c2ccccc2C)nn3C)C(C#N)=C(C)N1 | cell-free assay, competition with immobilised ligand | 1 µM | 91 |
| O=C(c1ccc(Nc2nccc(-c3cc4ccccc4s3)n2)cc1)N1CCC(N2CCCC2)CC1 | binding, competition with immobilised ligand | 1 µM | 41 |
| O=C(NCc1ncc(C(F)(F)F)cc1Cl)c1ccc2c(c1)C1(CCS(=O)(=O)CC1)[C@H](C1CC1)N2S(=O)(=O)c1ccc(F)cc1 | cell-free assay, competition with immobilised ligand | 1 µM | 93 |
| CN(C)c1nccc(-c2cnn3ncccc23)n1 | binding | 1 µM | 76 |
| O=C(c1ccc(Nc2ncc(Cl)c(-c3cc4ccccc4s3)n2)cc1)N1CCC(N2CCCC2)CC1 | binding, competition with immobilised ligand | 1 µM | 62 |
| CSc1cccnc1N1CCN(Cc2nc3ccccc3[nH]2)CC1 | cell-free assay, competition with immobilised ligand | 1 µM | 80 |
| C[C@H]1CCN(c2nccc(-c3cnn4ncccc34)n2)C1 | binding | 1 µM | 60 |
| COc1ccc2c(c1)O[C@H](c1ccc(OC)c(OC)c1)C[C@@H]2NC(=O)C1(c2ccc3c(c2)OC(F)(F)O3)CC1 | cell-free assay, competition with immobilised ligand | 1 µM | 100 |
| CNC(=O)[C@@H]1CC[C@@H](n2c(-c3ccc4cnccc4c3)nc3ccc(C(=O)NCc4cccc(C(N)=O)c4)cc32)C1 | binding, competition with immobilised ligand | 1 µM | 80 |
| Cc1cc(C)c(-n2ccn3nc(-c4cccnc4)cc23)cc1NC(=O)c1cc(C#N)cc(S(F)(F)(F)(F)F)c1 | cell-free assay, competition with immobilised ligand | 0.1 µM | 72.3 |
| C=CC(=O)N1CCC(C(=O)NCC(=O)N2CCN(c3nc(-c4cnc(N)nc4C(F)F)nc(N4CCOCC4)n3)CC2)CC1 | binding, competition with immobilised ligand | 1 µM | 64 |
| CCN1CCN(Cc2ccc(C(=O)Nc3ccc(C)c(Oc4ccc5c(c4)CC(=O)N5)c3)cc2C(F)(F)F)CC1 | binding, competition with immobilised ligand | 1 µM | 100 |
| O=C(NCCCN1CCOCC1)c1ccc(Nc2nccc(-c3cc4ccccc4s3)n2)cc1 | binding, competition with immobilised ligand | 1 µM | 34 |
| Cc1cnn2ncc(-c3ccnc(N(C)C)n3)c2c1 | binding | 1 µM | 67 |
| FC(F)(F)Oc1cccc(-c2cnc3ccc(-c4ccncc4)nn23)c1 | cell-free assay, competition with immobilised ligand | 5 µM | 22 |
| O=c1nc(-c2ccccn2)sc2ccccc12 | cell-free assay, competition with immobilised ligand | 1 µM | 75 |
| COc1ccnn2ncc(-c3ccnc(N(C)C)n3)c12 | binding | 1 µM | 51 |
